Experimental findings from ChEMBL document CHEMBL4177556, “Novel 5-HT7R antagonists, arylsulfonamide derivatives of (aryloxy)propyl piperidines: Add-on effect to the antidepressant activity of SSRI and DRI, and pro-cognitive profile” (Bioorg Med Chem, 2017) are described below.

Usually Ki stands for the equilibrium dissociation constant of an inhibitor or competing ligand from its target. For orientation: Kb means the affinity of an antagonist, worked out from how it opposes an agonist.

Activity calls are given as the source filed them. Bounds are passed on as bounds.

In data set [1] the target is T1, 5-hydroxytryptamine receptor 7 (Homo sapiens, UniProt P34969). The data set is described as follows: Displacement of [3H]-5-CT from human 5-HT7b receptor expressed in HEK293 cells after 1 hr by microbeta counting analysis. The class given is cell-based. The essentials: (§1)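 Membranes from stably transfected HEK293 or CHO-K1 cells, homogenized, centrifuged twice at 35,000g, with 15 min at 37 °C in between. Receptor-specific Tris-HCl buffers with MgCl2, plus EDTA, pargyline or ascorbate as applicable. Incubated 1 h at 37 °C (5-HT1A at room temperature), filtered, and bound radioactivity counted.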
For orientation: Loss of bound radioactivity is the signal in a displacement assay; it reports binding, not function.

In data set [2] the target is T2, 5-hydroxytryptamine receptor 1A (Homo sapiens, UniProt P08908).
T2 sequence (P08908 whole entry): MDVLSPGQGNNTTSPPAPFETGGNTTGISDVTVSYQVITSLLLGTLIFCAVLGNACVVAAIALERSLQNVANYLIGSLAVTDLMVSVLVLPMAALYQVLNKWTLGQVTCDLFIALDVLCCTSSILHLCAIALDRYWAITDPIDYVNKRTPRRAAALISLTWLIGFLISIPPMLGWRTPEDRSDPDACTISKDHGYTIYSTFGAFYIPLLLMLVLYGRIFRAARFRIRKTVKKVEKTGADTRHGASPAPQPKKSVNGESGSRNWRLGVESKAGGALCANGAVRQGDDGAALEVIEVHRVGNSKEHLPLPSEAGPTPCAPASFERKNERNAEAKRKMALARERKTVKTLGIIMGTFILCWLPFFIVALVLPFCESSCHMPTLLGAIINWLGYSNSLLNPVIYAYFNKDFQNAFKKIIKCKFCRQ
The data set is described as follows: Displacement of [3H]-8-OH-DPAT from human 5-HT1A receptor expressed in HEK293 or CHO-K1 cells after 1 hr by microbeta counting analysis. Type of data set: cell-based. Summed up:
as §1

For data set [3], the species on record is Homo sapiens. The data set can be described thus: Selectivity ratio of Ki for human 5-HT1A receptor to Ki for human 5-HT7b receptor.
Data set [4] has as its target 5-hydroxytryptamine receptor 6 (Homo sapiens, UniProt P50406). The data set is described as follows: Displacement of [3H]-LSD from human 5-HT6 receptor expressed in HEK293 or CHO-K1 cells after 1 hr by microbeta counting analysis. The class given is cell-based. The essentials:
as §1

Data set [5] addresses 5-hydroxytryptamine receptor 2A (Homo sapiens, UniProt P28223). The data set can be described thus: Displacement of [3H]-Ketanserin from human 5-HT2A receptor expressed in HEK293 or CHO-K1 cells after 1 hr by microbeta counting analysis. Type of data set: cell-based. Summed up:
as §1

Data set [6] addresses D(2) dopamine receptor (Homo sapiens, UniProt P14416). The data set can be described thus: Displacement of [3H]-Raclopride from human dopamine D2L receptor expressed in HEK293 or CHO-K1 cells after 1 hr by microbeta counting analysis. The class given is cell-based. The essentials:
as §1

Data set [7] deals with T1, 5-hydroxytryptamine receptor 7. The data set is described as follows: Antagonist activity at human 5-HT7b receptor expressed in HEK293 cells assessed as inhibition of 5-CT induced cAMP accumulation after 30 mins by LANCE based TR-FRET assay. Type of data set: functional, cell-based. The essentials:
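Stable 5-HT7 HEK293 cells in DMEM with 10% dialysed FBS and G418, harvested at 90% confluence, washed in warm PBS, and resuspended in HBSS/5 mM HEPES/0.5 mM IBMX/0.1% BSA. Compound incubated with cells for 30 min at room temperature against 5-CT (10 nM). Cells lysed with Eu-cAMP/ULight-anti-cAMP for 1 h at room temperature, then LANCE cAMP read-out. Triplicate at 8 concentrations.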
In general terms: Cyclic AMP is a second messenger, typically raised through Gs and lowered through Gi signalling.

Data set [8] has as its target Sodium-dependent serotonin transporter (Homo sapiens) (UniProt P31645). The data set can be described thus: Displacement of [3H]imipramine from recombinant human SERT at 1 uM after 60 mins by scintillation counting analysis relative to control. The essentials:
(§2)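 Transporter and α1-adrenergic binding run externally by Eurofins Cerep using their standard protocols. Reported as % inhibition of control specific binding.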

Data set [9] has as its target Sodium-dependent dopamine transporter (Homo sapiens) (UniProt Q01959). The data set can be described thus: Displacement of [3H]BTCP from recombinant human DAT at 1 uM after 120 mins by scintillation counting analysis relative to control. The essentials:
as §2

Data set [10] concerns the target Sodium-dependent noradrenaline transporter (Homo sapiens) (UniProt P23975). The data set can be described thus: Displacement of [3H]nisoxetine from recombinant human NET at 1 uM after 120 mins by scintillation counting analysis relative to control. Summed up:
as §2

Data set [11] deals with Mus musculus. The data set is described as follows: Antidepressant-like activity in Swiss albino mouse assessed as decrease in immobility time at 0.625 to 2.5 mg/kg measured during last 4 mins of 6 mins test by forced swim test relative to control. The class given is functional. More on the design: scale not given: the % may be the effect or the level left. The essentials: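 Porsolt swim test in male Swiss albino mice (22–26 g), 7–10 per dose, each used once, run 09:00–14:00 by a blinded observer. Drugs in distilled water, i.p. at 10 ml/kg: escitalopram 30 min before test, others 60 min. Immobility scored during the last 4 min of a 6 min swim at 23–25 °C. One-way ANOVA with Bonferroni vs vehicle.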

Data set [12] has as its system Mus musculus. The data set is described as follows: Antidepressant-like activity in C57BL/6J mouse assessed as increase in force of fights at 2.5 mg/kg measured during 6 mins session by tail suspension test. The class given is functional, organism-based. The essentials:
(§3)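 Male C57BL/6J mice (22–26 g), 7–9 per group. Compound in distilled water, i.p. at 10 ml/kg, 60 min before test. Mice suspended by tail from a strain-gauge hook for 6 min. Struggling episodes, average event force and immobility (force below 0.20 N threshold) recorded automatically. One-way ANOVA with Bonferroni; mean ± SEM.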

Data set [13] concerns Mus musculus. The data set can be described thus: Antidepressant-like activity in C57BL/6J mouse assessed as decrease in immobility time at 2.5 mg/kg measured during 6 mins session by tail suspension test. Type of data set: functional, organism-based. Summed up: as §3
In data set [14] the test system is Mus musculus. The data set is described as follows: Antidepressant-like activity in C57BL/6J mouse assessed as increase in number of fight episodes at 1.25 mg/kg measured during 6 mins session by tail suspension test. Type of data set: functional, organism-based. Summed up: as §3
In data set [15] the test system is Rattus norvegicus. The data set can be described thus: Cognitive enhancement effect in Sprague-Dawley rat memory impairment model assessed as reversal of natural forgetting impairment administered ip 30 mins prior to test measured after 24 hrs by novel object recognition test. The class given is functional, organism-based. The essentials: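 Male Sprague–Dawley rats (about 250 g), handled and acclimatized. Habituated to an open field arena (25 lx) for 5 min, 24 h before testing. Two 3-min trials (T1, T2) separated by a 24 h inter-trial interval. Drug given i.p. 30 min before T1. Object exploration video-tracked; discrimination index = (EB−EA)/(EA+EB).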

For data set [16], the system named is Mus musculus. The data set is described as follows: Antidepressant-like activity in Swiss albino mouse assessed as decrease in immobility time at 0.312 mg/kg cotreated with 0.625 mg/kg of escitalopram measured during last 4 mins of 6 mins test by forced swim test relative to control. Set-up: scale not given: the % may be the effect or the level left. The class given is functional. The essentials:
(§4)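 Male Swiss albino mice, 7–10 per group. Test compound (i.p., 60 min pre-test) co-given with reboxetine or bupropion (60 min) or escitalopram (30 min), all in distilled water at 10 ml/kg. Placed in a water cylinder (10 cm water, 23–25 °C) for 6 min; immobility scored over the last 4 min by a blinded observer. Two-way ANOVA with Bonferroni.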

Data set [17] has as its system Mus musculus. The data set can be described thus: Antidepressant-like activity in Swiss albino mouse assessed as decrease in immobility time at 0.312 mg/kg cotreated with 1.25 mg/kg of bupropion measured during last 4 mins of 6 mins test by forced swim test. Type of data set: functional, organism-based. Summed up: as §4
Data set [18] deals with Mus musculus. The data set can be described thus: Toxicity in mouse assessed as effect on spontaneous locomotory activity at 0.312 to 2.5 mg/kg, ip administered 60 mins prior to testing measured for 6 mins. The class given is organism-based. To be noted: in vivo, 0.1 h. Summed up: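 Swiss albino or C57BL/6J mice habituated 30 min in activity cages. Ambulation counted from 2–6 min (matching the swim test) or over 6 min (matching the tail suspension test) with an infrared multi-channel activity monitor. Dosing i.p. as for the behavioral tests.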

Data set [19] deals with Adrenergic receptor alpha-1 (Homo sapiens) (UniProt P35348+P25100+P35368). The data set can be described thus: Binding affinity to alpha1-adrenergic receptor (unknown origin) at 1 uM relative to control. Type of data set: protein assay. The essentials: as §2
Data set [20] relates to Mus musculus. The data set can be described thus: Antidepressant-like activity in C57BL/6J mouse assessed as increase in number of fight episodes at 0.625 to 1.25 mg/kg measured during 6 mins session by tail suspension test. The class given is functional, organism-based. Summed up: as §3
Data set [21] concerns Mus musculus. The data set can be described thus: Antidepressant-like activity in C57BL/6J mouse assessed as decrease in immobility time at 1.25 mg/kg measured during 6 mins session by tail suspension test. Type of data set: functional, organism-based. Summed up: as §3

T1 sequence (P34969 whole entry): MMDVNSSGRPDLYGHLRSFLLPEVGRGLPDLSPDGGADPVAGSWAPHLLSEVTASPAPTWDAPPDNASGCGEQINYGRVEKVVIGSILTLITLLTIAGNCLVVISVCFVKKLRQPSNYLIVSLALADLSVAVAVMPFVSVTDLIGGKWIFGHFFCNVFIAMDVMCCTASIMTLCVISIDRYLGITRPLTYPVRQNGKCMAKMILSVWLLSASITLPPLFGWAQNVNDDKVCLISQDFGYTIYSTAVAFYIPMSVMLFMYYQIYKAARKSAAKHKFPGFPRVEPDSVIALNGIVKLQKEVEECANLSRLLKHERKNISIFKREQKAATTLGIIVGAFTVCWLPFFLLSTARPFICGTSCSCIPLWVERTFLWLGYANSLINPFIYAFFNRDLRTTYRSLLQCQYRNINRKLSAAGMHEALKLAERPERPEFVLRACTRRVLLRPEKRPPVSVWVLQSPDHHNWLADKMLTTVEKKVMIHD
Chain of Sodium-dependent dopamine transporter (Homo sapiens) (Q01959 whole entry): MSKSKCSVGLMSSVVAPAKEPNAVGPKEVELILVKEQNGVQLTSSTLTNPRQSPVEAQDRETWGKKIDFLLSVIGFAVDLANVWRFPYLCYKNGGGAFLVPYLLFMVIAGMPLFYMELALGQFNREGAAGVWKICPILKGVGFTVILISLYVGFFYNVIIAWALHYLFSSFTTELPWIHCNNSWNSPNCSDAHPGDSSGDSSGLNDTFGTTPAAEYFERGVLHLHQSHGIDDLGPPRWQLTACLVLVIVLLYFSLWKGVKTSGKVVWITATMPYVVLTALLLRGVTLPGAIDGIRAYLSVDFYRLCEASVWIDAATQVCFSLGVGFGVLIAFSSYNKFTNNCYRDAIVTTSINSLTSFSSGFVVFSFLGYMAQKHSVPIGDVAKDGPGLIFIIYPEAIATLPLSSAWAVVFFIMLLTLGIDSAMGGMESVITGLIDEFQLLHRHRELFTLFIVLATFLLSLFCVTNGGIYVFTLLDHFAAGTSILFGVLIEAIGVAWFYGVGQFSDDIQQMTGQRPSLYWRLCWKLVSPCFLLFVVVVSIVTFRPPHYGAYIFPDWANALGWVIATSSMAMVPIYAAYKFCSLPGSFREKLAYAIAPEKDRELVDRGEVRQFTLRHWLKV
Chain of Sodium-dependent noradrenaline transporter (Homo sapiens) (P23975 whole entry): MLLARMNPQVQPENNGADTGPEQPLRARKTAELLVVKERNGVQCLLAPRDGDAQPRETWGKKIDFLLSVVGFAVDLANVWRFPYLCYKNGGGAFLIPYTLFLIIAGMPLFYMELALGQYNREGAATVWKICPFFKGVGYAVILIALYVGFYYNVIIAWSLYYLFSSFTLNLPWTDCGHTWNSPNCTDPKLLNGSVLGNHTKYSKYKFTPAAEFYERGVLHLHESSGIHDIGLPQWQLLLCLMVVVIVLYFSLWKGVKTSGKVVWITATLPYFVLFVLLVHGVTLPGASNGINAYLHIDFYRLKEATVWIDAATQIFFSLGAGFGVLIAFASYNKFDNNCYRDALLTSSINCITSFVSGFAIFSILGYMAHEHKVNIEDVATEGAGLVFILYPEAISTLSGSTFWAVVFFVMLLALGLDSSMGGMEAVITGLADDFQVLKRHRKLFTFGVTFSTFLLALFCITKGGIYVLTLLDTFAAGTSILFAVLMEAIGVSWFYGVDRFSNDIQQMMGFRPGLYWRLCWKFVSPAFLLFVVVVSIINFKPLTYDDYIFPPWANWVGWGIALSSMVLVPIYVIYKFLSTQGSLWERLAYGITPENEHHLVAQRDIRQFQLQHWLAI
Chain of D(2) dopamine receptor (P14416 whole entry): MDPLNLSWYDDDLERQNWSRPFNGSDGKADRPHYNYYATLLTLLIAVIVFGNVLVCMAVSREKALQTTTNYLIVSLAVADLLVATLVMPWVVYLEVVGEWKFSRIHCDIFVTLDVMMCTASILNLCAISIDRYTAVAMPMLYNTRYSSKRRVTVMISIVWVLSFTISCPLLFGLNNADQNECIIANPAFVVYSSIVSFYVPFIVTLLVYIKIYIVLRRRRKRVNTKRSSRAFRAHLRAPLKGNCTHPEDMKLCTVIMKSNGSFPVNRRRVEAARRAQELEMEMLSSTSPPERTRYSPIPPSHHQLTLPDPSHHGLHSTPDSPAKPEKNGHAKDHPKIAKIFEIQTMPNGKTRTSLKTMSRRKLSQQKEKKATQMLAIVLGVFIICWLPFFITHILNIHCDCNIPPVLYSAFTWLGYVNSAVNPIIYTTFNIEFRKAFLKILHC
Chain of 5-hydroxytryptamine receptor 6 (P50406 whole entry): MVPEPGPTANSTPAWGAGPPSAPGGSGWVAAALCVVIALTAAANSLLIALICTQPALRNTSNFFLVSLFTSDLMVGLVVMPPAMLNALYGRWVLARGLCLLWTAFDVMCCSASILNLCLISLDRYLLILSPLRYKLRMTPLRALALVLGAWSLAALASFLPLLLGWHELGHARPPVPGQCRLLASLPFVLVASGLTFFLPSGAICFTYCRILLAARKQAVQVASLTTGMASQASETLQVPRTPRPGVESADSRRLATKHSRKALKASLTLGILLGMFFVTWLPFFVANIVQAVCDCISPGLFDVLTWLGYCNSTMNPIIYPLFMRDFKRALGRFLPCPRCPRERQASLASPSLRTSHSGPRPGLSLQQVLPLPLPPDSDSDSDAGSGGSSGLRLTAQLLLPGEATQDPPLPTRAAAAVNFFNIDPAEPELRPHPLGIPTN
Chain of 5-hydroxytryptamine receptor 2A (P28223 whole entry): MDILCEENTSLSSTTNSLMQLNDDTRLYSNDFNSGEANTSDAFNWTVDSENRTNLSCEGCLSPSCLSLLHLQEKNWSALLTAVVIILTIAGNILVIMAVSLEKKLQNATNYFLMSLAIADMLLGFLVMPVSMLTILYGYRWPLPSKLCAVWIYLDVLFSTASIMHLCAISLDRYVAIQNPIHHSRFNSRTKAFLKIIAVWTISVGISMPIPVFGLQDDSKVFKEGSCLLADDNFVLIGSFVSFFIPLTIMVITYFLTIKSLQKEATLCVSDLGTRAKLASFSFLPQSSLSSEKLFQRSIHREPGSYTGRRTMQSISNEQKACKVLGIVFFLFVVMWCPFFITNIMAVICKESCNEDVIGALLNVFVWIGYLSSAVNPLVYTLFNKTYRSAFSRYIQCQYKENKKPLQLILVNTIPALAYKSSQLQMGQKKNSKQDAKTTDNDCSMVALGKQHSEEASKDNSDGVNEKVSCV
Chain of Sodium-dependent serotonin transporter (Homo sapiens) (P31645 whole entry, looked up): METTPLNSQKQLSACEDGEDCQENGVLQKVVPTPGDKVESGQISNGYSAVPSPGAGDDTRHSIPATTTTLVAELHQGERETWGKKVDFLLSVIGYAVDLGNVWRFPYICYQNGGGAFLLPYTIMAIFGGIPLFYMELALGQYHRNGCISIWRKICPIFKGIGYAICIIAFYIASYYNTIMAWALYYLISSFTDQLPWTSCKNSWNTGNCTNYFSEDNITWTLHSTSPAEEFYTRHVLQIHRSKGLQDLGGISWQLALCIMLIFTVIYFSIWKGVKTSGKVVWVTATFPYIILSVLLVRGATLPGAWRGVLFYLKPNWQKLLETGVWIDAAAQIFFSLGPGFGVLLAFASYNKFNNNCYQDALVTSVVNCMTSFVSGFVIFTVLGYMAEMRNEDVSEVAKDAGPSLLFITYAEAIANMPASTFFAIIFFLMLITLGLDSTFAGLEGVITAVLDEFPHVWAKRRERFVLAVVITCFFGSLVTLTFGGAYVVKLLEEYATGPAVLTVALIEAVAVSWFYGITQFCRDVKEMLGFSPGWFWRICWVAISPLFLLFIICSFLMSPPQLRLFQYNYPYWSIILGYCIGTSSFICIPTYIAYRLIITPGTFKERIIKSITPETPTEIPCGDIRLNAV

For `CC(COc1ccccc1-c1ccccc1)N1CCC(NS(=O)(=O)c2cccc(Cl)c2)CC1` (stereo not drawn), the Ki in data set [1] turned out to be 32 nM; in data set [2], 696 nM. The Ratio Ki in data set [3] was 22.
In the case of `CC(C)c1ccccc1OCCCN1CCC(NS(=O)(=O)c2ccc(F)cc2)CC1`, the Ki in [4] was determined as 268 nM; in [1] it was 32 nM; in data set [2], 2080 nM; in data set [5], 1350 nM; in data set [6], 328 nM. The Ratio Ki in data set [3] was determined as 65. In data set [7], the antagonist dissociation constant (Kb) is 1 nM. The Activity was 79% in data set [8]; less than 10% in [9]; less than 10% in data set [10]; 19 - 53% in [11]; “Dose-dependent effect” in [15]; 32.6% in [16]. Besides, the Activity entry in data set [18] was “Non-Toxic”. Also, the outcome in [12], in [13], in [14] and in data set [17] was Active.
For the compound `CC(C)c1ccccc1OCC(C)N1CCC(NS(=O)(=O)c2ccc(F)cc2)CC1` (stereo not drawn), the Ki in data set [1] amounted to 74 nM; in data set [2] it was 1170 nM. Further, the Ratio Ki in [3] is 16.
For `O=S(=O)(NC1CCN(CC(O)COc2ccccc2-c2ccccc2)CC1)c1ccc(F)cc1` (stereo not drawn), in that order: 59 nM, 1320 nM and 22.
`O=S(=O)(NC1CCN(CC(O)COc2ccccc2-c2ccccc2)CC1)c1cccc(Cl)c1` (stereo not drawn): the Ki in data set [4] came to 295 nM; in [1] it was 33 nM; in data set [2] it was 1330 nM; in [5], 2110 nM; in data set [6], 343 nM. Also, the Ratio Ki in data set [3] was found to be 40. The Kb in [7] came out at 25 nM. Moreover, the Activity in [8] is less than 40%; in [9], less than 40%; in data set [10], less than 40%; in data set [19], less than 10%; in data set [11], 28 - 46%; in data set [15] it was “Dose-dependent effect”. For the same compound, the Activity in data set [16] is listed as 25.4%; in data set [18], “Non-Toxic”. Also, the outcome in data set [20], in data set [12], in [13], in [21] and in data set [17] was Active.
For the compound `CC(COc1ccccc1-c1ccccc1)N1CCC(NS(=O)(=O)c2ccc(F)cc2)CC1` (stereo not drawn), the Ki worked out at 34 nM in [1] and 297 nM in [2]. Also, the Ratio Ki in data set [3] worked out at 9.
Take `CC(C)c1ccccc1OCCCN1CCC(NS(=O)(=O)c2cccc(F)c2)CC1`: the figures for the Ki in data set [1] and in data set [2] were 52 nM and 1790 nM, respectively. Further, the Ratio Ki in [3] worked out at 34.
